According to ChEMBL document CHEMBL4138318, “Discovery of 5-Cyano-6-phenylpyrimidin Derivatives Containing an Acylurea Moiety as Orally Bioavailable Reversal Agents against P-Glycoprotein-Mediated Mutidrug Resistance” (J Med Chem, 2018):
Activity calls are given as the source filed them. The calls are words filed in the database; no cut-off is given here.

How the values were obtained:
[1] = molecular target: T1, ATP-dependent translocase ABCB1 (Homo sapiens, UniProt P08183); test: Inhibition of ABCB1 in human SW620/AD300 cells assessed as potentiation of paclitaxel-induced cytotoxicity by measuring fold reduction in paclitaxel IC50 at 2 uM after 72 hrs by MTT assay relative to paclitaxel alone; type: cell-based
In short: (§1)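 SW620/AD300 cells (~5×10^3/well) treated with graded paclitaxel with or without modulator (2 µM, or 0.5-2 µM in dose series; 0.1% DMSO solvent control) for 72 h; MTT (5 mg/mL stock) added 4 h, absorbance 490 nm. IC50 as mean ± SD of three independent runs; reversal fold = paclitaxel IC50 without/with modulator.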

[2] = Cytotoxicity against human SW620 cells assessed as survival at 2 uM after 72 hrs by MTT assay relative to control; type: cell-based, SW-620; conditions: read-out: Survival
[3] = Cytotoxicity against human SW620/AD300 cells assessed as survival at 2 uM after 72 hrs by MTT assay relative to control; type: cell-based; conditions: read-out: Survival
[4] = molecular target: T1, ATP-dependent translocase ABCB1; test: Inhibition of ABCB1 in human SW620/AD300 cells assessed as potentiation of paclitaxel-induced cytotoxicity by measuring fold reduction in paclitaxel IC50 at 0.5 uM after 72 hrs by MTT assay; type: cell-based; in short: as §1
[5] = molecular target: T1, ATP-dependent translocase ABCB1; test: Inhibition of ABCB1 in human SW620/AD300 cells assessed as potentiation of paclitaxel-induced cytotoxicity after 72 hrs by MTT assay; type: cell-based; in short: as §1
[6] = molecular target: T1, ATP-dependent translocase ABCB1; test: Inhibition of ABCB1 in human SW620/AD300 cells assessed as potentiation of paclitaxel-induced cytotoxicity by measuring fold reduction in paclitaxel IC50 at 1 uM after 72 hrs by MTT assay; type: cell-based; in short: as §1
[7] = molecular target: T1, ATP-dependent translocase ABCB1; test: Inhibition of ABCB1 in human SW620/AD300 cells assessed as accumulation of rhodamine 123 preincubated for 4 hrs followed by rhodamine 123 addition measured after 30 mins by flow cytometry; type: cell-based; conditions: 0.5 h
[8] = tested on: SW-620; test: Increase in rhodamine 123 accumulation in human SW620 cells up to 4 uM preincubated for 4 hrs followed by rhodamine 123 addition measured after 30 mins by flow cytometry; type: functional, cell-based
[9] = molecular target: T1, ATP-dependent translocase ABCB1; test: Inhibition of ABCB1 in human SW620/AD300 cells assessed as decrease in rhodamine 123 efflux preincubated for 4 hrs followed by 30 mins incubation in Rho-123 containing medium and subsequent incubation in Rho-123 free medium up to 120 mins by flow cytometry; type: cell-based
In short: (§2)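 Cells loaded with rhodamine 123 as in the accumulation assay (4 h compound pre-exposure, 1 µg/mL dye 30 min, 37℃), then kept in dye-free medium with or without reversal agent for 30, 60, 90 or 120 min at 37℃; intracellular fluorescence read by flow cytometry at 488/530 nm. Three independent experiments.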

[10] = molecular target: T1, ATP-dependent translocase ABCB1; test: Inhibition of ABCB1 in human SW620/AD300 cells assessed as intracellular accumulation of [3H]-paclitaxel up to 4 uM preincubated for 4 hrs followed by [3H]-paclitaxel addition measured after 2 hrs by liquid scintillation counting method; type: cell-based
In short: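 Cells pre-exposed with or without compound at various concentrations 4 h at 37°C, then 0.1 µM [3H]-paclitaxel added for 2 h in continued presence of treatment; washed three times in cold PBS, lysed, radioactivity counted by liquid scintillation. Mean ± SD of three independent assays.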

[11] = molecular target: T1, ATP-dependent translocase ABCB1; test: Inhibition of ABCB1 in human SW620/AD300 cells assessed as reduction in [3H]-paclitaxel efflux preincubated for 4 hrs followed by [3H]-paclitaxel addition for 2 hrs measured after 120 mins by liquid scintillation counting method; type: cell-based
In short: (§3)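 After 2 h loading with 0.1 µM [3H]-paclitaxel (following 4 h compound pre-exposure), SW620 or SW620/AD300 cells moved to label-free medium for a 2 h efflux phase; samples taken at 0, 30, 60 and 120 min and radioactivity counted by liquid scintillation. Three independent assays, mean ± SD.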

[12] = tested on: SW-620; test: Inhibition of [3H]-paclitaxel efflux in human SW620 cells up to 4 uM preincubated for 4 hrs followed by [3H]-paclitaxel addition for 2 hrs measured after 120 mins by liquid scintillation counting method; type: functional, cell-based; in short: as §3
[13] = molecular target: T1, ATP-dependent translocase ABCB1; test: Stimulation of human ABCB1 ATPase activity expressed in high-five insect cell membrane vesicles by colorimetric analysis
In short: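 Vanadate-sensitive ABCB1 ATPase activity in High Five insect cell membrane vesicles, measured with a commercial ATPase kit under a modified protocol; compound tested across 0-40 µM; maximal fold stimulation and concentration giving 50% stimulation derived.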

[14] = molecular target: T2, Multidrug resistance-associated protein 1 (Homo sapiens, UniProt P33527); test: Binding affinity at ABCC1 in human SW620/AD300 cells assessed as thermal stabilization preincubated for 30 mins followed by incubation 40 to 61 degC for 3 mins by CETSA; type: cell-based; conditions: 0.05 h
In short: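 SW620/AD300 cells lysed by three liquid-nitrogen freeze-thaw cycles; ultracentrifuged supernatant split into compound-treated and solvent-control portions, incubated 30 min at 37℃, aliquoted and heated 3 min at 40, 43, 46, 49, 52, 55, 58 or 61℃; remaining ABCB1 or ABCC1 detected by western blotting.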

[15] = molecular target: T1, ATP-dependent translocase ABCB1; test: Inhibition of ABCB1 in human KB-C2 cells assessed as potentiation of vincristine-induced cytotoxicity by measuring fold reduction in vincristine IC50 at 1 uM preincubated for 4 hrs followed by vincristine addition measured after 72 hrs by MTT assay; type: cell-based
[16] = molecular target: T1, ATP-dependent translocase ABCB1; test: Inhibition of ABCB1 (unknown origin) expressed in HEK293 cells assessed as potentiation of vincristine-induced cytotoxicity by measuring fold reduction in vincristine IC50 at 1 uM preincubated for 4 hrs followed by vincristine addition measured after 72 hrs by MTT assay; type: cell-based
[17] = molecular target: T2, Multidrug resistance-associated protein 1; test: Inhibition of ABCC1 in human KB-CV60 cells assessed as potentiation of vincristine-induced cytotoxicity by measuring fold reduction in vincristine IC50 at 1 uM preincubated for 4 hrs followed by vincristine addition measured after 72 hrs by MTT assay; type: cell-based
In short: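 KB-CV60 and HEK293/ABCC1 cells (transfected line kept in 2 mg/mL G418) given graded vincristine with or without modulator for 72 h; MK571 25 µM reference; viability by MTT read at 490 nm. IC50 from three independent repeats, mean ± SD; reversal fold = vincristine IC50 ratio without/with modulator.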

[18] = tested on: SW620/AD300; test: Antitumor activity against ABCB1 overexpressing human SW620/AD300 cells xenografted in BALB/c nude mouse assessed as reduction in tumor volume at 20 mg/kg/day, po measured after 21 days; type: functional, organism-based
In short: (§4)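 Female BALB/c nude mice (18-20 g, 5-6 weeks) bearing SW620/AD300 xenografts; grouping once tumours reached 100 mm3: saline vehicle […] ip, paclitaxel 5 mg/kg every 3 days ip, test agent 20 mg/kg/day orally, or the combination. Body weight and tumour volume recorded every 2 days over 21 days; tumours excised and weighed at end.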

[19] = tested on: Mus musculus; test: Toxicity in nude BALB/c mouse xenografted with ABCB1 overexpressing human SW620/AD300 cells assessed as change in body weight at 20 mg/kg/day, po cotreated with 5 mg/kg, ip paclitaxel measured after 21 days; type: organism-based; conditions: in vivo, 504 h; in short: as §4
[20] = tested on: SW-620; test: Inhibition of rhodamine 123 efflux in human SW620 cells up to 4 uM preincubated for 4 hrs followed by 30 mins incubation in Rho-123 containing medium and subsequent incubation in Rho-123 free medium up to 120 mins by flow cytometry; type: functional, cell-based; in short: as §2

T1 sequence (P08183 whole entry): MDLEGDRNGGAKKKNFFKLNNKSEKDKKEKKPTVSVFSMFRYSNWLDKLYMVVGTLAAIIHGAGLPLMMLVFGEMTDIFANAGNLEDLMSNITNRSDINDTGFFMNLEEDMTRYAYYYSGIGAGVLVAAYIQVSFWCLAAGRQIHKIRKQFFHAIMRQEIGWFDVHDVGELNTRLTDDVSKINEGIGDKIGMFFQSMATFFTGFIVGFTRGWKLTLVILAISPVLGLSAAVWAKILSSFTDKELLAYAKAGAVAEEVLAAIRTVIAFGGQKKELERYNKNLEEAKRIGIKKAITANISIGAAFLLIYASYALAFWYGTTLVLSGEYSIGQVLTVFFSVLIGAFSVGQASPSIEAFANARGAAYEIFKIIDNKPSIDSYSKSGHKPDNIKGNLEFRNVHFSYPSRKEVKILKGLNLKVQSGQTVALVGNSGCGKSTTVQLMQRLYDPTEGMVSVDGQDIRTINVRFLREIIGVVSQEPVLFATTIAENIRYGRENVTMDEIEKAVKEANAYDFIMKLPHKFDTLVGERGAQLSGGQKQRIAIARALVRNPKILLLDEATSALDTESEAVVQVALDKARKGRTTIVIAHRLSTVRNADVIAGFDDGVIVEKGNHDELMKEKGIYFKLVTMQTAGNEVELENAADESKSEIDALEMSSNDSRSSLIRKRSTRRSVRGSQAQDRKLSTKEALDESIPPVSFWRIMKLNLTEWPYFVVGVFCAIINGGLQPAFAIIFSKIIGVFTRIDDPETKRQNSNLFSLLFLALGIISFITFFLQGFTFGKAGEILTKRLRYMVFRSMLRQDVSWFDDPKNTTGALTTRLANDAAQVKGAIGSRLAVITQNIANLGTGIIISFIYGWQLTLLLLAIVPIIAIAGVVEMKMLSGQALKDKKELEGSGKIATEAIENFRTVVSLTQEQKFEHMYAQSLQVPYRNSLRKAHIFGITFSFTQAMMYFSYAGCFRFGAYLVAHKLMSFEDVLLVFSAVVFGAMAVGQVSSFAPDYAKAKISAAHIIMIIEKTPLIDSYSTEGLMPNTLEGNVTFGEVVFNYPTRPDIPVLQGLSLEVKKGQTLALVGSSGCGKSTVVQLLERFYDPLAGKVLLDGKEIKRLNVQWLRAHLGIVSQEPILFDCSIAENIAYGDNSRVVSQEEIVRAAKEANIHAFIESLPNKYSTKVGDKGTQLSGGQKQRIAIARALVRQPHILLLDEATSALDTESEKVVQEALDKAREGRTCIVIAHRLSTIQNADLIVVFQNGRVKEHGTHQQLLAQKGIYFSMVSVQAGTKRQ
T2 sequence (P33527 whole entry): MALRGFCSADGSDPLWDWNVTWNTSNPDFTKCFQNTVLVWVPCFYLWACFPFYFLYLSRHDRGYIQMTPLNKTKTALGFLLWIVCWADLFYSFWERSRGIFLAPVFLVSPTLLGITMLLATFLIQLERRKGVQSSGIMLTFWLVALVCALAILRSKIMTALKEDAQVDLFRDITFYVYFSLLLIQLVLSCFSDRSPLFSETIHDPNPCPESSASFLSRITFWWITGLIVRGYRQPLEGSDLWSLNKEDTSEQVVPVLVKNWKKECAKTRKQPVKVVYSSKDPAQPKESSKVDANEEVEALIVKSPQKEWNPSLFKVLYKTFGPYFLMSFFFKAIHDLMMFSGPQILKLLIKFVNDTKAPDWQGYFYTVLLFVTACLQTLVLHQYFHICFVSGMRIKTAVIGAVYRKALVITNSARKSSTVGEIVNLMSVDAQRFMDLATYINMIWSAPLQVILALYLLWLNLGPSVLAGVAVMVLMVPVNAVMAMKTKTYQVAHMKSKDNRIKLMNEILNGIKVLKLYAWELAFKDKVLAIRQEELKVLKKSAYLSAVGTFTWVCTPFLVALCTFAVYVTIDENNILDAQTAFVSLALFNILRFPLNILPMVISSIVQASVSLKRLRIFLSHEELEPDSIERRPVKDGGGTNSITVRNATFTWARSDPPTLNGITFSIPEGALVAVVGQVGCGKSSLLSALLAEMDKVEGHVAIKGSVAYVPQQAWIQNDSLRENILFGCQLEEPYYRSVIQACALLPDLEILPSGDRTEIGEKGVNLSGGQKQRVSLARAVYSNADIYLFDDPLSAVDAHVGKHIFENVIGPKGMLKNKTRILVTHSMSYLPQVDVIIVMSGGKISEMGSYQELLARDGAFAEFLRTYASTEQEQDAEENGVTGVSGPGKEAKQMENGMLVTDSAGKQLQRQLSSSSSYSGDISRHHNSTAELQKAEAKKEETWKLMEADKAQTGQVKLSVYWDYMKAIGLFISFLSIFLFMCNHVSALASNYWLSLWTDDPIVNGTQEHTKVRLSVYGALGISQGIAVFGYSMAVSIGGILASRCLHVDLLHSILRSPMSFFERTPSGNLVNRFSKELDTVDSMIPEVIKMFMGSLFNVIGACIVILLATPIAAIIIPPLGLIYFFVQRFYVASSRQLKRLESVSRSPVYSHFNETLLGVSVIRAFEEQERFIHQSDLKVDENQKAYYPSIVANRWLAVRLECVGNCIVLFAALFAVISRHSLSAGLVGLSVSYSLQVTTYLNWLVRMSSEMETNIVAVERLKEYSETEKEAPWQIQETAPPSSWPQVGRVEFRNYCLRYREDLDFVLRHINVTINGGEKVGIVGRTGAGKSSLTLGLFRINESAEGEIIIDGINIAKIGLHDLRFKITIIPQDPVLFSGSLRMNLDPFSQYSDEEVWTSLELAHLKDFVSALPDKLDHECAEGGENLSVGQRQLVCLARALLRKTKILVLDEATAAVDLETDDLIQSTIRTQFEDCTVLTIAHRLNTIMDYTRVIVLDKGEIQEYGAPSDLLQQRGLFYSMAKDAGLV

COc1cc(-c2nc(SCC(=O)NC(=O)Nc3ccccn3)nc(Nc3cccc(Cl)c3)c2C#N)cc(OC)c1OC
fold change (FC) [1]: 837.2
viability at 72 h, 2 µM [2]: > 90%
viability at 72 h, 2 µM [3]: > 90%
fold change (FC) [4]: 72.17
inhibition (INH) [5]: Dose-dependent effect
fold change (FC) [6]: 135.03
inhibition (INH) [7]: Dose-dependent effect
Activity [8]: inactive
inhibition (INH) [9]: Dose-dependent effect
inhibition (INH) [10]: Active
inhibition (INH) [11]: Dose-dependent effect
inhibition [12]: inactive
fold change (FC) [13]: 4.56
Activity [14]: Not Active
fold change (FC) [15]: 3.85
fold change (FC) [16]: 9.75
fold change (FC) [17]: 1.13
Activity [18]: inactive
Activity [19]: Non-Toxic
inhibition [20]: inactive
